Here are results for 23 molecules from ChEMBL document CHEMBL1149447, “Synthesis of 2,5-thiazole butanoic acids as potent and selective alpha(v)beta3 integrin receptor antagonists with improved oral pharmacokinetic properties” (Bioorg Med Chem Lett, 2006).

SMILES strings stand for the structures.

As usually defined, the bioavailability is the share of a dose that reaches the circulation, judged against a reference dose that is usually intravenous. For orientation: half-life means the time needed for the level to fall by half in the phase considered. For orientation: IC50 means the concentration that gives 50% inhibition. For orientation: Cmax means the maximum level reached in the sampled fluid or tissue. In general, clearance refers to the rate of elimination divided by the concentration.

Data set [1] in a line: Bioavailability in dog. It counts as ADME, organism-based, Canis lupus familiaris. The settings on record: in vivo.
Data set [2] is described as follows: Half life in dog. The class given is ADME, organism-based, Canis lupus familiaris. Particulars: in vivo.
Data set [3] in a line: Bioavailability in cynomonkey. The settings on record: cynomolgus monkey, in vivo. The class given is ADME, organism-based, Macaca fascicularis.
Data set [4] is described as follows: Half life in cynomonkey. The class given is ADME, organism-based, Macaca fascicularis. Particulars: cynomolgus monkey, in vivo.
The nature of data set [5]: Volume of distribution in rat. Particulars: in vivo, read-out: Vdss. It counts as ADME, organism-based. In short, it runs like this: (§1)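 Rats were given the compound both orally and intravenously. Oral and IV AUC are each normalized to dose (µg h/ml per mg/kg). The same rat study also reports oral bioavailability (%F), half-life (h), Cmax (µg/mL), clearance (mL/min/kg) and terminal volume Vz (mL/kg).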

In a further data set the target is Integrin alpha-V/beta-3 (Homo sapiens, UniProt P05106+P06756). In words: Inhibition of Integrin alphaV Beta3 receptor by solid-phase receptor binding assay. It counts as protein-complex assay.
Sequence of Integrin alpha-V/beta-3 (P05106 27-788 limits assumed): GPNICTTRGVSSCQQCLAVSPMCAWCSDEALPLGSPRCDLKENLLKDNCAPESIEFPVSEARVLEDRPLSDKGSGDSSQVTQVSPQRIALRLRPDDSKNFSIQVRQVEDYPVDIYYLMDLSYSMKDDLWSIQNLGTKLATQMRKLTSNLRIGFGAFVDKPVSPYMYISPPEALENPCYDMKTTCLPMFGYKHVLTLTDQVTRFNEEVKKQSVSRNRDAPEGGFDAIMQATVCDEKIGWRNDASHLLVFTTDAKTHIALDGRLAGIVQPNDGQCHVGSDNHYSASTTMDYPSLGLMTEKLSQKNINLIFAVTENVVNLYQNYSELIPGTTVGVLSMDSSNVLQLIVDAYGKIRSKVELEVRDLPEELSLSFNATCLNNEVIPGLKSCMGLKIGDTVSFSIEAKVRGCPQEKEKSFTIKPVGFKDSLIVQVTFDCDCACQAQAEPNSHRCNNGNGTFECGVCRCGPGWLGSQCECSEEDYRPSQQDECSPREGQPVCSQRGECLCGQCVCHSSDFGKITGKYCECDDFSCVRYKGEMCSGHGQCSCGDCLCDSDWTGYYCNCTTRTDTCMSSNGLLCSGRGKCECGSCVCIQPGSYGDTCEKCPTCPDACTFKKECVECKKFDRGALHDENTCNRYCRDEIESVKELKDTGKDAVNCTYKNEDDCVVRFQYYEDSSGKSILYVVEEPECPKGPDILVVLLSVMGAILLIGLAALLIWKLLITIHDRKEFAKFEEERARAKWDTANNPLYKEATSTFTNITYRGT
Sequence of Integrin alpha-V/beta-3 (P06756 31-889 limits assumed): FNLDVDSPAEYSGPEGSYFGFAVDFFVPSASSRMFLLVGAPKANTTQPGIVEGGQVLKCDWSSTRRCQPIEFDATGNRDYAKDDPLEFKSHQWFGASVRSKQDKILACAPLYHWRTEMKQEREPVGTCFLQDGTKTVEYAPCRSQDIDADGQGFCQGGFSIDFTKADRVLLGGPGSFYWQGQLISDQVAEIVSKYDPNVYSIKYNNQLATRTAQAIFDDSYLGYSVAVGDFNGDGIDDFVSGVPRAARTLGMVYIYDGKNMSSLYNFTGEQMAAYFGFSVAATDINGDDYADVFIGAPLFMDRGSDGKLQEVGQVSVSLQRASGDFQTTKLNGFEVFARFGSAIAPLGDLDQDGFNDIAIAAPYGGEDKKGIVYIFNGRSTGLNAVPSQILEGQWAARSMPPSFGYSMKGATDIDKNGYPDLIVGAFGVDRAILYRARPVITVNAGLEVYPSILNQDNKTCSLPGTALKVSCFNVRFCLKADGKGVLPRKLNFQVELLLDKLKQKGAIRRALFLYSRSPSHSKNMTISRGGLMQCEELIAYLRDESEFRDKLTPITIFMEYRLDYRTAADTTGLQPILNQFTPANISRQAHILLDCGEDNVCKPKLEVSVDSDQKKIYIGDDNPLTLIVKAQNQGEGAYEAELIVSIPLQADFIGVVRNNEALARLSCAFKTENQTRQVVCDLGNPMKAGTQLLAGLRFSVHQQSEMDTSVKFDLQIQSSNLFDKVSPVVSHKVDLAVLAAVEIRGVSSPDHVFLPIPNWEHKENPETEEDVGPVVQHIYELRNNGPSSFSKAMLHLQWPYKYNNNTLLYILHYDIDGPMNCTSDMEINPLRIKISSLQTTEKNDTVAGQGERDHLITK
Sequence of Integrin alpha-V/beta-3 (P06756 891-1048 limits assumed): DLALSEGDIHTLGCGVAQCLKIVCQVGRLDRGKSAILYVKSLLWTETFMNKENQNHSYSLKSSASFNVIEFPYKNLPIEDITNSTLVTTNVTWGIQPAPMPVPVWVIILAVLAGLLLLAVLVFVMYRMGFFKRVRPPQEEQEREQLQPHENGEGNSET
A further data set addresses Integrin alpha-V/beta-6 (Homo sapiens, UniProt P06756+P18564). As to the kind of experiment: Inhibition of Integrin alphaV Beta6 receptor in HT29 cells by solid-phase receptor binding assay. The class given is cell-based, HT-29.
Data set [6] can be described thus: Bioavailability in rat. The class given is ADME, organism-based. The settings on record: in vivo. The procedure, abridged:
as §1

Data set [7] in a line: Half life in rat. The class given is ADME, organism-based. Particulars: in vivo. In short, it runs like this:
as §1

Data set [8] has as its system Rattus norvegicus. As to the kind of experiment: AUC/dose(mg/kg) in orally dosed rat. The class given is ADME, organism-based, Plasma. Particulars: in vivo, po. The procedure, abridged: as §1
Data set [9] relates to Rattus norvegicus. As to the kind of experiment: AUC/dose(mg/kg) in iv dosed rat. The settings on record: in vivo. The class given is ADME, organism-based, Plasma. The procedure, abridged:
as §1

Data set [10] in a line: Cmax in rat. The class given is ADME, organism-based. The settings on record: in vivo. The procedure, abridged:
as §1

Data set [11] is described as follows: Clearance in rat. It counts as ADME, organism-based. Particulars: in vivo. The procedure, abridged:
as §1

For data set [12], the target named is Integrin alpha-IIb/beta-3 (Homo sapiens, UniProt P05106+P08514). As to the kind of experiment: Inhibition of Integrin alphaIIb Beta3 receptor by solid-phase receptor binding assay. The class given is protein-complex assay.
Sequence of Integrin alpha-IIb/beta-3 (P05106 27-788 limits assumed): as the sequence (P05106 27-788 limits assumed) above
Sequence of Integrin alpha-IIb/beta-3 (P08514 32-887 limits assumed): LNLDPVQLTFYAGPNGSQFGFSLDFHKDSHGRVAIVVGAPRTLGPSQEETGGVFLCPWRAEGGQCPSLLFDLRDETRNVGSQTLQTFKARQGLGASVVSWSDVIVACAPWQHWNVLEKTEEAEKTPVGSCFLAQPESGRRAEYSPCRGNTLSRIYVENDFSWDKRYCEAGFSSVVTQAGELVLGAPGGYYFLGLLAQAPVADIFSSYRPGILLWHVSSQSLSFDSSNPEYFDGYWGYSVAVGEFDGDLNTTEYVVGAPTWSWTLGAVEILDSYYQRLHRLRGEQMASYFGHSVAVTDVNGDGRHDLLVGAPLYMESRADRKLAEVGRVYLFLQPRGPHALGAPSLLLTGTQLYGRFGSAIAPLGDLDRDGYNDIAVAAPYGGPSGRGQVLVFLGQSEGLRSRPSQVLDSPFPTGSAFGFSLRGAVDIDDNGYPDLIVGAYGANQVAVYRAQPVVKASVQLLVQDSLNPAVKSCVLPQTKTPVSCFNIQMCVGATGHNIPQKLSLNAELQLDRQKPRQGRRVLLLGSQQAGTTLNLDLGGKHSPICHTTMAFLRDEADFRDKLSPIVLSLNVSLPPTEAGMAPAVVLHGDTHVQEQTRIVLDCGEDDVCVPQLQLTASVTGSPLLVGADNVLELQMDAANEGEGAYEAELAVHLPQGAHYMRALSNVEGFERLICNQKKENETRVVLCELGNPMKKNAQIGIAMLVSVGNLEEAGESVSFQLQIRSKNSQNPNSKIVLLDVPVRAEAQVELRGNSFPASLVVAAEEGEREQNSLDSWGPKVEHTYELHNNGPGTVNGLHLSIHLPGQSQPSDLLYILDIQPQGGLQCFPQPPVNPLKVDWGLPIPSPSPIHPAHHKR
Sequence of Integrin alpha-IIb/beta-3 (P08514 891-1039 limits assumed): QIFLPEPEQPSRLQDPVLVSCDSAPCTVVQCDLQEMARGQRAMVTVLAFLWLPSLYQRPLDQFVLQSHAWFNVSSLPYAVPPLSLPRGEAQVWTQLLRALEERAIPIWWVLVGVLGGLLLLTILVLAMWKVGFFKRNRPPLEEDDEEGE

Sequence of Integrin alpha-V/beta-6 (P06756 31-889 limits assumed): as the sequence (P06756 31-889 limits assumed) above
Sequence of Integrin alpha-V/beta-6 (P06756 891-1048 limits assumed): as the sequence (P06756 891-1048 limits assumed) above
Sequence of Integrin alpha-V/beta-6 (P18564 22-788 limits assumed): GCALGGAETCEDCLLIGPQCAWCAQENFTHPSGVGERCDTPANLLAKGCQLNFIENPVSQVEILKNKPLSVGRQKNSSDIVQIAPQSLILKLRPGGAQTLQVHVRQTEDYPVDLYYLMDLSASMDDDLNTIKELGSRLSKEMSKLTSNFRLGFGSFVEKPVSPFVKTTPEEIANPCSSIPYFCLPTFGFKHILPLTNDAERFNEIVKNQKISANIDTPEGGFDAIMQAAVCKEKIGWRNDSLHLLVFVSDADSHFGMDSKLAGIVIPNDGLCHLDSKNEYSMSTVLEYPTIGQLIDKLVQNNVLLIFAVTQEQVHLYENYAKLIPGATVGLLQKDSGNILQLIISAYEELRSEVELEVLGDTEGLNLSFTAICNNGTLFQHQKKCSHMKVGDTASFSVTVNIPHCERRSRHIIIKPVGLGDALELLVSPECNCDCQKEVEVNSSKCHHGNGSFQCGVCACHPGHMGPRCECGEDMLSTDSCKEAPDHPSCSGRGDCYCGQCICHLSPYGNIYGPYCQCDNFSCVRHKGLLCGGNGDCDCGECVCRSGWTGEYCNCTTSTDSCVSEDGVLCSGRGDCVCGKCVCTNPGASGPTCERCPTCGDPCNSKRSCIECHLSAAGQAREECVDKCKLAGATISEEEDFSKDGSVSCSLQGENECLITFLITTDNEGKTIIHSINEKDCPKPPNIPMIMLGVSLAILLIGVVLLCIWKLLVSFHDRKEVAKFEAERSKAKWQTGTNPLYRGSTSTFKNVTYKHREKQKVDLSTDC

In the case of `O=C(O)C[C@H](Cc1csc(CCCc2ccc3c(n2)NCCC3)n1)c1ccc2c(c1)OCO2`, the bioavailability was 60% in data set [1] and 64% in data set [3]. Moreover, the half-life in data set [2] is 13 h; in [4], 11.2 h.
As for `COCc1ncc(C(CC(=O)O)Cc2csc(CCCc3ccc4c(n3)NCCC4)n2)s1` (configuration not stated), in data set [5], the Vd worked out at 2.68 L/kg. The IC50 at Integrin alpha-V/beta-3 came out at 1.2 nM; at Integrin alpha-V/beta-6, 841 nM. Also, the bioavailability in [6] was found to be 90%. Besides, the half-life in data set [7] was 7.1 h. Moreover, the AUC/dose in the data set with Rattus norvegicus [8] was found to be 1.7 µg·h/mL; with Rattus norvegicus [9], 1.9 µg·h/mL. In [10], this molecule came in with a Cmax of 3000 ng/mL. In [11], this molecule yielded a clearance of 8.7 mL/min/kg.
On to `O=C(O)CC(Cc1csc(CCCc2ccc3c(n2)NCCC3)n1)c1cnc(-c2ccccc2)s1` (configuration not stated), for which the IC50 on Integrin alpha-V/beta-3 amounted to 1.77 nM; in data set [12], 252 nM; at Integrin alpha-V/beta-6 it was 2670 nM.
Molecule `O=C(O)C[C@H](Cc1csc(CCCCNc2cc(N3CCCC3)ccn2)n1)c1ccc2c(c1)OCO2` registered an IC50 at Integrin alpha-V/beta-3 of 1.26 nM.
Same read-out and setting: next, `COc1ccc(C(CC(=O)O)Cc2csc(CCCCNc3cc(N4CCOCC4)ccn3)n2)cn1` (configuration not stated): 3.54 nM.
As for `COc1ccc(C(CC(=O)O)Cc2csc(CCCc3ccc4c(n3)NCCN4C)n2)cn1` (configuration not stated), at Integrin alpha-V/beta-3, the 50% inhibitory concentration (IC50) was determined as 1.24 nM.
With `O=C(O)CC(Cc1csc(CCCc2ccc3c(n2)NCCC3)n1)c1ccc2c(c1)OCO2` (configuration not stated), in data set [5], the Vd turned out to be 0.897 L/kg. The figures for the 50% inhibitory concentration (IC50) (on Integrin alpha-V/beta-3; in data set [12]; at Integrin alpha-V/beta-6) were 1.18 nM, 263 nM and 2390 nM, respectively. In addition, the bioavailability in [6] was more than 100%. Further, the half-life in data set [7] was 7 h. Moreover, the AUC/dose in the data set on Rattus norvegicus [8] is 6.8 µg·h/mL; in the data set on Rattus norvegicus [9], 5.2 µg·h/mL. The molecule further came in with a maximum concentration (Cmax) in data set [10] of 19600 ng/mL. The molecule also registered a clearance in data set [11] of 3.3 mL/min/kg.
On to `COc1ccc(C(CC(=O)O)Cc2csc(CCCc3ccc4c(n3)NCCC4)n2)cn1` (configuration not stated), for which the Vd in [5] was determined as 2.95 L/kg. Besides, the IC50 stood at 1.23 nM on Integrin alpha-V/beta-3 and 1320 nM at Integrin alpha-V/beta-6. In addition, the bioavailability in [6] was more than 100%. This molecule had a half-life in [7] of 6.3 h. Also, the results for the AUC/dose with Rattus norvegicus [8] and in the data set with Rattus norvegicus [9] were 1.6 µg·h/mL and 1.4 µg·h/mL, respectively. In data set [10], this molecule had a Cmax of 6600 ng/mL. In data set [11], this molecule came in with a clearance of 12.3 mL/min/kg.
Regarding `Cc1nc2cc(C(CC(=O)O)Cc3csc(CCCc4ccc5c(n4)NCCC5)n3)ccc2s1` (configuration not stated), the half-maximal inhibitory concentration (IC50) on Integrin alpha-V/beta-3 is 2.82 nM; in [12], 95.1 nM; at Integrin alpha-V/beta-6, more than 10000 nM.
For the molecule `CN1CCNc2nc(CCCc3nc(CC(CC(=O)O)c4ccc5c(c4)OCO5)cs3)ccc21` (configuration not stated), the IC50 on Integrin alpha-V/beta-3 was 0.61 nM.
Consider `O=C(O)CC(Cc1csc(CCCc2ccc3c(n2)NCCC3)n1)c1ccc(Cl)cc1` (configuration not stated), for which the IC50 on Integrin alpha-V/beta-3 came to 3.81 nM; in [12], 636 nM; on Integrin alpha-V/beta-6, 2440 nM.
As for `COc1ccc(C(CC(=O)O)Cc2csc(CCCc3ccc4c(n3)NCCC4)n2)cc1F` (configuration not stated), in [5], the Vd was determined as 1.29 L/kg. In addition, the IC50 is 2.17 nM on Integrin alpha-V/beta-3, 405 nM in data set [12] and 3260 nM at Integrin alpha-V/beta-6. In data set [6], this molecule displayed a bioavailability of 95%. The molecule also gave a half-life in [7] of 4.3 h. Also, the AUC/dose came to 1.8 µg·h/mL with Rattus norvegicus [8] and 1.9 µg·h/mL in the data set with Rattus norvegicus [9]. Further, the Cmax in data set [10] amounted to 9100 ng/mL. The clearance in data set [11] came out at 9 mL/min/kg.
For the molecule `Cc1ccc(C(CC(=O)O)Cc2csc(CCCc3ccc4c(n3)NCCC4)n2)cc1` (configuration not stated), the IC50 stood at 11.1 nM at Integrin alpha-V/beta-3, 2000 nM in data set [12] and 5060 nM on Integrin alpha-V/beta-6.
Regarding `COc1ccc(C(CC(=O)O)Cc2csc(CCCCNc3cc(N4CCCC4)ccn3)n2)cn1` (configuration not stated), the IC50 on Integrin alpha-V/beta-3 came out at 3 nM.
Consider `COc1cc(OC)cc(C(CC(=O)O)Cc2csc(CCCc3ccc4c(n3)NCCC4)n2)c1` (configuration not stated), for which the Vd in [5] stood at 2.04 L/kg. In addition, the half-inhibitory concentration (IC50) on Integrin alpha-V/beta-3 came out at 1.54 nM; in data set [12], 350 nM; on Integrin alpha-V/beta-6 it was 1740 nM. This molecule also registered a bioavailability in data set [6] of 98%. The half-life in data set [7] was 6.1 h. Besides, the AUC/dose in the data set with Rattus norvegicus [8] and in the data set on Rattus norvegicus [9] was 2.2 µg·h/mL in each case. In data set [10], this molecule displayed a Cmax of 6100 ng/mL. The molecule further displayed a clearance in [11] of 7.3 mL/min/kg.
Regarding `O=C(O)CC(Cc1nc(CCCc2ccc3c(n2)NCCC3)no1)c1ccc2c(c1)OCO2` (racemic), the Vd in [5] came to 0.733 L/kg. The same molecule displayed a bioavailability in [6] of 95%. For the same molecule, the half-life in data set [7] was 1.4 h. The AUC/dose in the data set with Rattus norvegicus [8] was 1.5 µg·h/mL; with Rattus norvegicus [9] it was 1.6 µg·h/mL. The molecule further showed a Cmax in data set [10] of 12000 ng/mL. Besides, the clearance in data set [11] worked out at 10.9 mL/min/kg.
Turning to `O=C(O)CC(Cc1csc(CCCc2ccc3c(n2)NCCC3)n1)c1cccc(F)c1` (configuration not stated), the concentration for half-maximal inhibition (IC50) at Integrin alpha-V/beta-3 was 2.8 nM; in [12] it was 559 nM; on Integrin alpha-V/beta-6 it was 1310 nM.
Taken in the same sequence, the figures for `O=C(O)CC(Cc1csc(CCCc2ccc3c(n2)NCCC3)n1)c1cnc(-c2ccc(Cl)cc2)s1` (configuration not stated) were 2.09 nM, 559 nM and 4300 nM.
With `O=C(O)C[C@H](Cc1csc(CCCCNc2cc(N3CCSCC3)ccn2)n1)c1ccc2c(c1)OCO2`, the concentration for half-maximal inhibition (IC50) at Integrin alpha-V/beta-3 stood at 1.7 nM.
Take `O=C(O)CC(Cc1csc(CCCc2ccc3c(n2)NCCC3)n1)c1cnc(C2CC2)s1` (configuration not stated): the Vd in data set [5] is 1.02 L/kg. Further, the results for the IC50 at Integrin alpha-V/beta-3 and at Integrin alpha-V/beta-6 were 1.22 nM and 313 nM, respectively. The bioavailability in data set [6] was more than 100%. The half-life in [7] was 3.4 h. The AUC/dose in the data set with Rattus norvegicus [8] stood at 2.5 µg·h/mL; in the data set with Rattus norvegicus [9], 2.4 µg·h/mL. The molecule further came in with a Cmax in data set [10] of 22000 ng/mL. In data set [11], this molecule showed a clearance of 6.8 mL/min/kg.
As to `O=C(O)CC(Cc1csc(CCCc2ccc3c(n2)NCCC3)n1)c1ccc(F)c(F)c1` (configuration not stated), the IC50 on Integrin alpha-V/beta-3 worked out at 3.49 nM; in data set [12] it was 484 nM; on Integrin alpha-V/beta-6, 2120 nM.
On Integrin alpha-V/beta-3, `O=C(O)C[C@H](Cc1csc(CCCCNc2cc(N3CCOCC3)ccn2)n1)c1ccc2c(c1)OCO2` came in with a half-maximal inhibitory concentration (IC50) of 1.56 nM.
Still for that read-out and setting: next, `COc1ccc(C(CC(=O)O)Cc2csc(CCCCNc3cc(N4CCSCC4)ccn3)n2)cn1` (configuration not stated): 3.73 nM.
